Experimental data reported in article PMC7938327 (Journal of medicinal chemistry, 2017).
“Also recorded” adds a separate entry of the source.

Tests used:
human recombinant ATX [1] = target: T1, human recombinant ATX (Homo sapiens, UniProt Q13822); experiment: ATX lysophospholipase D activity, FS-3 hydrolysis; assay type: biochemical; details: for ATX inhibitory activity (in words): FS-3 substrate; for mechanism: FS-3 0 to 10 μM, inhibitor 0, 0.5 × IC50 or 2 × IC50, best global fit
human recombinant ATX [2] = target: T1, human recombinant ATX; experiment: ATX nucleotide pyrophosphatase activity, pNP-TMP hydrolysis; assay type: biochemical; details: 1 mM pNP-TMP, 4 nM ATX, compound 0 to 1 μM
Summary of the method: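 Human recombinant FLAG-tagged ATX was expressed in Sf9 insect cells and purified on anti-FLAG resin. Absorbance at 405 nm was read every 2 min for 1 h.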

[3] = In vitro stability in 4T1 cell culture by LC-MS; assay type: in vitro ADME, mouse; details: 40 h of exposure to 4T1 cells
[4] = tested on: A2058 human melanoma cells; experiment: ATX-mediated in vitro invasion assay; assay type: cell-based; details: exogenous LPC and recombinant ATX; for inhibition of A2058 cell invasion, screen at 10 μM: compared with 30; for inhibition of A2058 cell invasion (in words): dose–response
LPA1 = LPA1 (Homo sapiens, UniProt Q92633); experiment: LPA-mediated Ca2+ mobilization, LPA1 RH7777 cells; assay type: cell-based; details: LPA1-elicited Ca2+ responses
Summary of the method: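 Rat hepatoma RH7777 cells stably expressing LPA1 were seeded at 5 × 10^4 per well on poly-L-lysine, left overnight, then serum-deprived 4 h in HEPES-Krebs buffer pH 7.4. Cells were loaded 30 min with 4.5 μg/mL Fura-2AM plus 0.45% Pluronic F-127. […] The 340/510 and 380/510 nm ratio was read every 3.42 s for 70 s, normalized to LPA Emax, and fitted by variable-slope regression for IC50.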

[5] = tested on: 4T1-TaxR cancer stem-like cells (mammospheres); experiment: 4T1-TaxR mammosphere viability with paclitaxel; assay type: cell-based, mouse

Chain of LPA1 (Q92633 whole entry, species assumed): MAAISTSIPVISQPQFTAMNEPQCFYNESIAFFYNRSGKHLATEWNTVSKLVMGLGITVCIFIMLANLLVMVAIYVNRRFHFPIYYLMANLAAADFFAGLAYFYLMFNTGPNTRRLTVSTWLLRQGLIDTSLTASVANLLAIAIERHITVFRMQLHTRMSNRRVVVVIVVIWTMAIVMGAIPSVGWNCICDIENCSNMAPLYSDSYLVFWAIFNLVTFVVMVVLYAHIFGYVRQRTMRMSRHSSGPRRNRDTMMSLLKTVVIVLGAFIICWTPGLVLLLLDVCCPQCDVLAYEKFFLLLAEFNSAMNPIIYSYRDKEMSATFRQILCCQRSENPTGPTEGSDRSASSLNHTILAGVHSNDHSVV

Row | Molecule | ATX inhibitory activity (in words) (human recombinant ATX [1]) | pNP-TMP inhibition (human recombinant ATX [2]) | also measured
1 | 4-(2,4-Dichloro-5-(morpholinosulfonyl)benzamido)-2,6-difluoro-benzoic Acid [Compound 4] | inactive | none | –
2 | O=C(Nc1cccc(F)c1)c1cc(S(=O)(=O)N2CCOCC2)c(Cl)cc1Cl [Compound 3, 2,4-Dichloro-N-(3-fluorophenyl)-5-(morpholinosulfonyl)-benzamide] | – | none | in vitro stability (in words) [3]: significant stability; mechanism (human recombinant ATX [1]): competitive
3 | O=C(Nc1ccc(F)c(F)c1)c1cc(S(=O)(=O)N2CCOCC2)c(Cl)cc1Cl [Compound 3a, 2,4-Dichloro-N-(3,4-difluorophenyl)-5-(morpholinosulfonyl)-benzamide] | – | none | fold IC50 improvement relative to parent compound 3 (human recombinant ATX [1]; ATX, FS-3): 4 fold; mechanism (human recombinant ATX [1]): competitive; inhibition of A2058 cell invasion, screen at 10 μM [4]: as effective as 30; inhibition of A2058 cell invasion (in words) [4]: inhibit ATX-dependent invasion; also recorded: dose dependently decreased A2058 cell invasion
4 | O=C(Nc1c(F)c(F)c(F)c(F)c1F)c1cc(S(=O)(=O)N2CCOCC2)c(Cl)cc1Cl [Compound 3c, 2,4-Dichloro-5-(morpholinosulfonyl)-N-(perfluorophenyl)-benzamide] | poorly active | none | –
5 | O=C(Nc1cc(Cl)c(Cl)c(Cl)c1)c1cc(S(=O)(=O)N2CCOCC2)c(Cl)cc1Cl [Compound 3d, 2,4-Dichloro-5-(morpholinosulfonyl)-N-(3,4,5-trichlorophenyl)-benzamide] | poorly active | none | –
6 | COc1cc(NC(=O)c2cc(S(=O)(=O)N3CCOCC3)c(Cl)cc2Cl)cc(OC)c1OC [Compound 3e, 2,4-Dichloro-5-(morpholinosulfonyl)-N-(3,4,5-trimethoxyphenyl)-benzamide] | poorly active | none | –
7 | O=C(Nc1cc(Cl)c(F)c(Cl)c1)c1cc(S(=O)(=O)N2CCOCC2)c(Cl)cc1Cl [Compound 3g, 2,4-Dichloro-N-(3,5-dichloro-4-fluorophenyl)-5-(morpholinosulfonyl)benzamide] | – | none | fold higher potency of 3g over 3f (human recombinant ATX [1]; ATX, FS-3): 2 fold; mechanism (human recombinant ATX [1]): competitive; antagonist activity at LPA1 (in words) (LPA1): exhibited antagonist activity; also recorded: effective in antagonizing LPA1-elicited Ca^2+ responses
8 | N#Cc1c(F)cc(NC(=O)c2cc(S(=O)(=O)N3CCOCC3)c(Cl)cc2Cl)cc1F [Compound 3h, 2,4-Dichloro-N-(4-cyano-3,5-difluorophenyl)-5-(morpholinosulfonyl)benzamide] | – | none | –
9 | COC(=O)c1c(F)cc(NC(=O)c2cc(S(=O)(=O)N3CCOCC3)c(Cl)cc2Cl)cc1F [Compound 3i, Methyl 4-(2,4-Dichloro-5-(morpholinosulfonyl)benzamido)-2,6-difluorobenzoate] | – | none | –
10 | O=C(Nc1cc(F)c(F)c(F)c1Br)c1cc(S(=O)(=O)N2CCOCC2)c(Cl)cc1Cl [Compound 5, N-(2-Bromo-3,4,5-trifluorophenyl)-2,4-dichloro-5-(morpholinosulfonyl)benzamide] | – | none | –
11 | O=S(=O)(c1cc(-c2nc3cccc(F)c3o2)c(Cl)cc1Cl)N1CCOCC1 [Compound 7, 2-(2,4-Dichloro-5-(morpholinosulfonyl)phenyl)-7-fluorobenzo[d]-oxazole] | failed to inhibit ATX | none | –
12 | O=S(=O)(c1cc(-c2nc3cc(F)c(F)cc3[nH]2)c(Cl)cc1Cl)N1CCOCC1 [Compound 8, 4-((2,4-Dichloro-5-(5,6-difluoro-1H-benzo[d]imidazol-2-yl)-phenyl)sulfonyl)-morpholine] | failed to inhibit ATX | none | –
13 | CN(C(=O)c1cc(S(=O)(=O)N2CCOCC2)c(Cl)cc1Cl)c1cccc(F)c1 [Compound 9, 2,4-Dichloro-N-(3-fluorophenyl)-N-methyl-5-(morpholinosulfonyl)benzamide] | only very weak potency | none | –
14 | O=S(=O)(c1cc(CNc2ccc(F)c(F)c2)c(Cl)cc1Cl)N1CCOCC1 [Compound 10, N-(2,4-Dichloro-5-(morpholinosulfonyl)benzyl)-3,4-difluoroani-line] | inactive | none | –
15 | O=S(=O)(c1cc(CNc2cc(F)c(F)c(F)c2)c(Cl)cc1Cl)N1CCOCC1 [Compound 11, N-(2,4-Dichloro-5-(morpholinosulfonyl)benzyl)-3,4,5-trifluoroani-line] | – | none | –
16 | O=S(=O)(c1cc(C(=S)Nc2cccc(F)c2)c(Cl)cc1Cl)N1CCOCC1 [Compound 12, 2,4-Dichloro-N-(3-fluorophenyl)-5-(morpholinosulfonyl)-benzothioamide] | retained similar inhibitory activity as the amide analogues | none | –
17 | O=S(=O)(c1cc(C(=S)Nc2ccc(F)c(F)c2)c(Cl)cc1Cl)N1CCOCC1 [Compound 13, 2,4-Dichloro-N-(3,4-difluorophenyl)-5-(morpholinosulfonyl)-benzothioamide] | retained similar inhibitory activity as the amide analogues | none | –
18 | O=S(=O)(c1cc(C(=S)Nc2cc(F)c(F)c(F)c2)c(Cl)cc1Cl)N1CCOCC1 [Compound 14, 2,4-Dichloro-5-(morpholinosulfonyl)-N-(3,4,5-trifluorophenyl)-benzothioamide] | retained similar inhibitory activity as the amide analogues | none | in vitro stability (in words) [3]: significant stability; fold IC50 improvement relative to parent compound 3 (human recombinant ATX [1]; ATX, FS-3): 3 fold; mechanism (human recombinant ATX [1]): competitive; inhibition of A2058 cell invasion, screen at 10 μM [4]: as effective as 30; inhibition of A2058 cell invasion (in words) [4]: inhibit ATX-dependent invasion; also recorded: dose dependently decreased A2058 cell invasion
19 | O=S(=O)(c1cc(C(=S)Nc2cc(Cl)c(F)c(Cl)c2)c(Cl)cc1Cl)N1CCOCC1 [Compound 15, 2,4-Dichloro-N-(3,5-dichloro-4-fluorophenyl)-5-(morpholinosulfonyl)-benzothioamide] | retained similar inhibitory activity as the amide analogues | none | –
20 | O=S(=O)(Nc1cc(S(=O)(=O)N2CCOCC2)c(Cl)cc1Cl)c1cccc(F)c1 [Compound 19] | lost their ATX inhibitory activity | none | –
21 | O=S(=O)(c1cc(N(S(=O)(=O)c2cccc(F)c2)S(=O)(=O)c2cccc(F)c2)c(Cl)cc1Cl)N1CCOCC1 [Compound 20] | lost their ATX inhibitory activity | none | –
22 | O=S(=O)(Nc1cccc(F)c1)c1cc(S(=O)(=O)N2CCOCC2)c(Cl)cc1Cl [Compound 22, 2,4-Dichloro-N-(3-fluorophenyl)-5-(morpholinosulfonyl)-benzenesulfonamide] | lost their ATX inhibitory activity | none | –
23 | O=S(=O)(Nc1cc(F)c(F)c(F)c1)c1cc(S(=O)(=O)N2CCOCC2)c(Cl)cc1Cl [Compound 23, 2,4-Dichloro-5-(morpholinosulfonyl)-N-(3,4,5-trifluorophenyl)-benzenesulfonamide] | lost their ATX inhibitory activity | none | –
24 | O=C(Nc1cc(F)c(F)c(F)c1)c1cc(NN2CCOCC2)c(Cl)cc1Cl [Compound 25, 2,4-Dichloro-5-(morpholinoamino)-N-(3,4,5-trifluorophenyl)-benzamide] | completely lost ATX inhibitory activity | none | –
25 | CS(=O)(=O)N(C(=O)c1cc(NN2CCOCC2)c(Cl)cc1Cl)c1cc(F)c(F)c(F)c1 [Compound 26a, 2,4-Dichloro-N-(methylsulfonyl)-5-(morpholinoamino)-N-(3,4,5-trifluorophenyl)-benzamide] | – | none | –
26 | CN1CCN(S(=O)(=O)c2cc(C(=O)Nc3cc(F)c(F)c(F)c3)c(Cl)cc2Cl)CC1 [Compound 28a, 2,4-Dichloro-5-((4-methylpiperazin-1-yl)sulfonyl)-N-(3,4,5-trifluorophenyl)-benzamide] | – | none | –
27 | CN1CCN(S(=O)(=O)c2cc(C(=O)Nc3cc(Cl)c(F)c(Cl)c3)c(Cl)cc2Cl)CC1 [Compound 28b, 2,4-Dichloro-N-(3,5-dichloro-4-fluorophenyl)-5-((4-methylpiperazin-1-yl)sulfonyl)benzamide] | – | none | –
28 | CN1CCN(S(=O)(=O)c2cc(C(=S)Nc3cc(Cl)c(F)c(Cl)c3)c(Cl)cc2Cl)CC1 [Compound 29, 2,4-Dichloro-N-(3,5-dichloro-4-fluorophenyl)-5-((4-methylpipera-zin-1-yl)sulfonyl)-benzothioamide] | – | none | –
29 | CCCCCCCCCCCCCCCc1ccc(CP(=O)(O)O)cc1 [compound 30, (4-pentadecylbenzyl)phosphonic acid, reference compound] | – | – | resensitization of cancer stem-like cells to PT (in words) ([5]; 4T1-TaxR cells): effectively resensitized; further reduction of cell viability compared to PT alone ([5]; 4T1-TaxR mammospheres, PT 100 nM, compound 5 μM, 3 days): 25–30%
